PglD inh: inhibitors of Campylobacter jejuni PglD acetyltransferase. inhibition, % at 12.5 µM. purified PglD enzyme, DTNB colorimetric CoA detection. 360,000 compounds, 0.098% hits; in the data active means inhibition above about 16%, passing the limit was not always enough
Ecoli rRNA inh: inhibitors of bacterial rRNA selective over humanized ribosomes. GFP signal change (wild-type ribosome), % (no concentration beside the values). E. coli WT GFP vs humanized-ribosome RFP mutants, fluorescence, 24 h; stronger effect = lower value; DMSO median 0, no signal -100. AID 720706. 350,000 compounds, 1.6% hits;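 active means significant combined selectivity score with lowered wild-type GFP, culture density cut under 30%, mutant RFP and density less affected; inactive means any of these conditions unmet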
CR mimetic SO: lowers age-related superoxide in aged yeast cells; superoxide response (% of plate mean), % at 10 µM; 330,000 compounds, 0.18% hits; S. cerevisiae aged cells, superoxide DHE fluorescence; stronger effect = lower value;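 active means superoxide response under a set limit, about three screen SD below normal, cut at about 65% in these data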;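 further: yeast aged for seven days with compound at 30 °C before DHE staining; 100% = average MFI of all compound-treated wells on the plate with controls excluded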
Mot1-301 SUMO: SUMOylation pathway inhibition by Mot1-301 growth rescue | S. cerevisiae Mot1-301 growth rescue, ATP luminescence, 38.5C; percent above DMSO median, 100 means doubled | growth rescue, % at 18.8 µM | 320,000 compounds, 1% hits | AID 2716;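 active means every valid replicate shows activation above 250% relative to neutral control wells; inactive means the rest, any valid replicate at or below 250%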;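 further: OY570 slx delta 5 strain wells were the positive control but not used for scaling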
Cneo AK release: Cryptococcus neoformans lysis via adenylate kinase release | C. neoformans lysis, adenylate kinase release luminescence, 4 h; normalised: neutral wells 0, clomiphene wells 100 | lysis activity, % at 15 µM | 360,000 compounds, 0.2% hits | AID 651654;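 active means mean lysis activity across replicates of at least 80%, whatever share of replicates individually reach that level; inactive means mean lysis activity below 80%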
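Material – Cryptococcus neoformans yeast cells · Quantity – 5 × 10^6 yeast cells/mL · Buffer or medium – YPD medium · Compound – single dose · Timing – 4 h static compound exposure, 37 °C, read 1 h post-reagent · Signal – adenylate kinase release luminescence · Read-out basis – lysis from increased AK signal · Benchmarks – Clomiphene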
An asterisk follows results filed as active; x = not tested or not shown. Compounds with a hit are over-represented: about 2.2% of the library has one in this group of screens.

SMILES	PglD inh	Ecoli rRNA inh	CR mimetic SO	Mot1-301 SUMO	Cneo AK release
Cc1cc(C(=O)Nc2ccc3c(c2)C(=O)N(C)[C@@H]2CC[C@@H](CC(=O)N[C@@H](C)c4ccccc4)O[C@@H]2CO3)no1	2	0	x	x	83*
Cc1ccc(NC(=O)CNCc2cccs2)c(Br)c1	0	-27*	92	-4	-3
O=C(C[C@H]1CC[C@@H]2[C@H](COC[C@H](O)CN2Cc2cocn2)O1)NCc1cccc(F)c1	3	0	x	x	49
O=C(C[n+]1cc(-c2ccccc2)n2c1CCCCC2)c1ccc(Cl)cc1	-8	-40*	92	76	0
C/C(=N\NC(=O)COc1ccccc1-c1ccccc1)c1ccc(O)cc1O	x	-25	101	-16	x
O=[N+]([O-])c1ccccc1/C=N/n1c(-c2ccccc2)n[nH]c1=S	4	7	109	-12	1
O=C(COc1ccc2cc(-c3ccccc3)c(=O)oc2c1)NCC1CCC(C(=O)O)CC1 (stereo not given)	0	x	119	988*	-4
C[C@@H](NC(=O)[C@@H]1[C@@H](CO)[C@@H]2Cn3c(cccc3=O)[C@H]1N2Cc1cccnc1)c1ccccc1	2	2	x	x	1
O=C(COc1ccccc1)N1c2ccccc2Sc2ccccc21	-3	-34*	93	-11	2
C[C@H](CO)N1C[C@H](C)[C@H](CN(C)C(=O)C2CCCCC2)Oc2cc(-c3ccccc3)ccc2S1(=O)=O	1	-14	x	x	0
COc1ccc2c(c1)C(c1ccc(N3CCOCC3)cc1)=NNC(c1cccnc1)=N2	x	-17*	94	15	x
COc1ccc(OCC(=O)N2CCc3ccccc3C2)cc1	-1	4	106	7	-2
C/C=C/c1ccc2c(c1)O[C@@H](CN(C)C(=O)NCCC)[C@@H](C)CN([C@@H](C)CO)S2(=O)=O	0	-4	x	x	-10
Cc1nc(Nc2ccccc2Cl)sc1C(=O)Nc1ccccc1	-4	-42	101	16	-1
Cc1ccc(S(=O)(=O)CCC(=O)Nc2ccc3nc(C)sc3c2)cc1	1	1	99	-6	1
Cc1cc(C(=O)NCCC2=CCCCC2)ccc1[N+](=O)[O-]	1	-35*	103	429	10
COc1cccc(NC(C)(C)c2nnnn2-c2c(C)cccc2C)c1	-1	-24*	96	20	0
COCC#Cc1cnc2c(c1)C(=O)N([C@H](C)CO)C[C@@H](C)[C@@H](CN(C)C(=O)Nc1ccc(OC)cc1)O2	-4	2	x	x	97*
CCCNS(=O)(=O)c1ccc(OCC(=O)N(C)Cc2ccccc2)cc1	-12	-3	60*	-22	0
COc1ccccc1/C=C/C(=O)Nc1nc(N)n(-c2ccccc2)n1	x	-25*	103	-13	x
COc1ccc(C(=O)Nc2ccc(NC(C)=O)cc2)cc1S(=O)(=O)N1CCCC1	-7	-33*	89	3	-2
COc1ccc2c3c([nH]c2c1)[C@H](CO)NCC31CN(C(=O)C2CC2)C1	x	4	x	x	x
CCCCc1cc(=O)oc2cc(C)cc(OCC(=O)N3CCC(C(=O)O)(c4ccccc4)CC3)c12	1	-13*	81	-10	0
CO[C@H](CN(C)S(=O)(=O)c1cccc(Cl)c1)[C@@H](C)CN([C@H](C)CO)S(=O)(=O)c1cccc(Cl)c1	4	-3	x	x	47
COc1ccc(S(=O)(=O)N2[C@@H]3CNC[C@H]2C3c2ccc(-c3cccc(C)c3)cc2)cc1 (stereo not given in full)	x	-4	x	x	x
SMILES	PglD inh	Ecoli rRNA inh	CR mimetic SO	Mot1-301 SUMO	Cneo AK release
CCS(=O)(=O)N1CC2(CN(C(=O)Nc3cccc(F)c3)[C@H](CO)c3c2c2ccc(OC)cc2n3C)C1	x	-1	x	x	x
CCCCN1C(=O)C(O)=C(C(C)=O)C1c1ccc(OC)cc1OC (stereo not given)	-1	x	112	83	-2
N#CCC(=O)Nc1nc(-c2ccc3c(c2)OCCO3)cs1	x	17	107	-6	x
COc1cc(-c2csc(C)n2)ccc1O	5	x	108	58	0
CC(=O)N(C)C[C@H]1Oc2cc(C#CC3CC3)ccc2S(=O)(=O)N([C@@H](C)CO)C[C@@H]1C	x	-2	x	x	x
CCc1ccc(C(=O)COC(=O)CNC(=O)c2ccc(Br)o2)cc1	-3	-22*	96	-9	1
CC=Cc1ccc2n(c1=O)C[C@@H]1[C@@H](CO)[C@H](C(=O)Nc3nccs3)N(Cc3ccccc3F)[C@H]21 (mixture of isomers)	-2	-2	x	x	-1
COc1ccc(C(=O)O/N=C(\N)c2cccc(C)c2)cc1OC	0	-21	90	233	-5
O=C(/C(=C/c1ccc(Cl)cc1)c1nc2ccccc2[nH]1)c1cccs1	x	x	117	521*	x
O=C(Cn1cnc2ccccc2c1=O)N1CCc2ccccc2C1	x	1	108	498*	x
O=C(Nc1ccc(F)c(F)c1)c1ccc(F)c(S(=O)(=O)N2CCC3(CC2)OCCO3)c1	x	-27*	101	0	x
Fc1ccc(Cn2cc(C(=S)N3CCOCC3)c3ccccc32)cc1	1	-26*	88	13	20
O=C(NCCCc1ccncc1)C1CCC(=O)N(Cc2ccc(Cl)cc2)C1 (stereo not given)	1	9	119	-3	0
CNC[C@H]1Oc2ccc(NC(=O)NC3CCCCC3)cc2CC(=O)N([C@@H](C)CO)C[C@H]1C	4	6	x	x	4
O=C(c1ccncc1)N1CCN(C2CCC(c3ccccc3)CC2)CC1 (stereo not given)	0	4	83	305*	-2
C[C@H]1CN([C@@H](C)CO)S(=O)(=O)c2ccc(-c3ccncc3)cc2O[C@H]1CN(C)C(=O)C1CCC1	x	0	x	x	x
C[C@@H]1CCCCO[C@@H](CN(C)S(=O)(=O)c2cn(C)cn2)[C@H](C)CN([C@@H](C)CO)C(=O)c2cc(NC(=O)Nc3ccc(F)cc3)ccc2O1	-5	-1	x	x	40
O=C(O)C[C@H]1C[C@@H]2c3cc(NC(=O)Nc4ccccc4)ccc3O[C@@H]2[C@@H](CO)O1	2	4	x	x	47
CN(C)c1ncnc2c1ncn2C1OC(CO)C(O)C1O (stereo not given)	4	x	73	277*	1
O=S1(=O)N[C@@H](Cc2ccccc2)COc2cccc(N3CCC[C@H]3CO)c21	x	-27*	x	x	x
C=CCOC(=O)C1=C(C)NC(=S)NC1/C=C/c1ccccc1 (stereo not given)	3	x	103	-11	5
CCCCCNC(=O)c1ccc2c(=O)n(CC3CCCO3)c(=S)[nH]c2c1 (stereo not given)	x	-2	94	-1	x
COC(=O)c1cc(-c2cccs2)nn1-c1ccccc1	x	-29*	90	-11	x
CC(C)(C)OC(=O)N[C@@H](Cc1ccccc1)c1nnc(S(=O)(=O)Cc2cccc(F)c2)o1	x	x	88	275*	x
COCC(=O)Nc1ccc2c(c1)OC[C@@H](C)N(Cc1cncnc1)C[C@H](C)[C@@H](OC)CN(C)C2=O	x	3	x	x	x

Compound activity from PubChem BioAssay.
